The source of these data is ChEMBL document CHEMBL1629439, “High-throughput identification of antibacterials against methicillin-resistant Staphylococcus aureus (MRSA) and the transglycosylase” (Bioorg Med Chem, 2010).

Each structure is given as a SMILES string. In brackets after ≈: the same amount, converted by molar mass. Where only a bound is given, the exact number is not on record here.

As usually defined, the MIC is the lowest concentration found to suppress growth. In general, IC90 refers to the concentration at which the effect reaches the 90% level.

In assay [1] the test system is Stenotrophomonas maltophilia. Nature of the assay: Antimicrobial activity against Stenotrophomonas maltophilia ATCC 13637 after 18 to 24 hrs by alamar blue assay. The class given is functional. The following applies: Stenotrophomonas maltophilia, ATCC 13637; read-out: MIC. In a few lines:
(§1)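 Broth microdilution per NCCLS in Mueller-Hinton broth, 8-point twofold dilutions, 384-well format. Exponential-phase cells at 5 × 10^5 cells/ml incubated with compound 18–24 h at 37 °C, then 20% Alamar blue added and fluorescence read. MIC90 taken as the lowest concentration preventing at least 90% bacterial growth.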
A general note: Resazurin is reduced to fluorescent resorufin, in cell work by metabolically active cells.

Assay [2] deals with Bacillus subtilis. As to the kind of experiment: Antimicrobial activity against Bacillus subtilis ATCC 23857 after 18 to 24 hrs by alamar blue assay. In kind it is functional. In a few lines: as §1
The subject of assay [3] is Staphylococcus aureus. As to the kind of experiment: Antimicrobial activity against oxacillin- and methicillin-resistant Staphylococcus aureus isolate Sa-OXA-R2 after 18 to 24 hrs by alamar blue assay. In kind it is functional. A digest of the protocol:
(§2)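 Broth microdilution per NCCLS standard, Mueller-Hinton broth, 8-point twofold dilutions; exponentially growing cells at 5 10^5 cells/ml with compound, 18–24 h at 37 C; 20% Alamar blue added, fluorescence read; MIC90 taken as lowest concentration preventing at least 90% growth.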

Assay [4] has as its system Staphylococcus aureus. Nature of the assay: Antimicrobial activity against methicillin-resistant Staphylococcus aureus isolate NTUH4722 after 18 to 24 hrs by alamar blue assay. The class given is functional. A digest of the protocol:
as §2

In assay [5] the test system is Escherichia coli. As to the kind of experiment: Antimicrobial activity against Escherichia coli ATCC […] after 18 to 24 hrs by alamar blue assay. The class given is functional. Particulars: Escherichia coli; read-out: MIC. A digest of the protocol:
as §1

Assay [6] relates to Staphylococcus aureus. Nature of the assay: Antimicrobial activity against Staphylococcus aureus ATCC 29213 after 18 to 24 hrs by alamar blue assay.
Assay [7] deals with Staphylococcus aureus. Nature of the assay: Antimicrobial activity against methicillin-resistant Staphylococcus aureus ATCC 33592 after 18 to 24 hrs by alamar blue assay. The class given is functional. The following applies: Staphylococcus aureus, ATCC 33592; read-out: MIC. In a few lines:
as §2

In assay [8] the test system is Serratia marcescens. Nature of the assay: Antimicrobial activity against Serratia marcescens ATCC 14756 after 18 to 24 hrs by alamar blue assay. The class given is functional. The following applies: Serratia marcescens, ATCC 14756; read-out: MIC. A digest of the protocol:
as §1

Assay [9] is described as follows: Inhibition of transglycosylase assessed as inhibition of NBD- labelled lipid II polymerization. A digest of the protocol: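 100 µM NBD-labelled lipid II incubated 30 min with full-length PBP (EC, SA or Mtb) and 10 ng/µl N-acetylmuramidase in 50 mM Tris-HCl pH 8.0, 10 mM MgCl2, 0.1% Triton X-100, 10% DMSO, 15% MeOH. Supernatant run on anion-exchange HPLC with 20 mM–0.5 M ammonium acetate gradient. Inhibition calculated from substrate peak-area percentage. IC50 determined. S. aureus strains share one SA enzyme.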

Assay [10] has as its system Mycolicibacterium smegmatis. As to the kind of experiment: Antimicrobial activity against Mycobacterium smegmatis BCRC 11565 after 18 to 24 hrs by alamar blue assay. The class given is functional. Particulars: Mycolicibacterium smegmatis, BCRC 11565; read-out: MIC. In a few lines: as §1
Assay [11] deals with Pseudomonas aeruginosa. As to the kind of experiment: Antimicrobial activity against Pseudomonas aeruginosa ATCC 25619 after 18 to 24 hrs by alamar blue assay. In kind it is functional. The following applies: Pseudomonas aeruginosa, ATCC 25619; read-out: MIC. In a few lines: as §1
In assay [12] the test system is Acinetobacter baumannii. Nature of the assay: Antimicrobial activity against Acinetobacter baumannii ATCC 49139 after 18 to 24 hrs by alamar blue assay. The class given is functional. The following applies: Acinetobacter baumannii, ATCC 49139; read-out: MIC. A digest of the protocol:
as §1

As for `O=C(Nc1ccc(Sc2nc3ccccc3s2)c(Cl)c1)c1cc(Cl)cc(Cl)c1O`, the MIC is 16 µg/mL (≈ 33.2 µM) in [1]; below 0.03 µg/mL in assay [2]; at most 0.03 µg/mL in [3]; at most 0.03 µg/mL in assay [4]; 8 µg/mL (≈ 16.6 µM) in assay [5]; 8 µg/mL (≈ 16.6 µM) in assay [6]. Further, the minimum inhibitory concentration (MIC) in assay [7] amounted to 4 µg/mL (≈ 8.3 µM); in assay [8], 16 µg/mL (≈ 33.2 µM); in assay [10], 0.5 µg/mL (≈ 1.04 µM); in assay [11], 16 µg/mL (≈ 33.2 µM); in [12], 16 µg/mL (≈ 33.2 µM). In [9], the IC90 is above 100 µM.
Consider `O=C(Nc1cc(Cl)ccc1Oc1ccc(Br)c2ccccc12)c1cc(Cl)cc(I)c1O`, for which the MIC was 16 µg/mL (≈ 25.4 µM) in [1]; below 0.03 µg/mL in [2]; at most 0.03 µg/mL in [3]; at most 0.03 µg/mL in assay [4]; 8 µg/mL (≈ 12.7 µM) in assay [5]; 8 µg/mL (≈ 12.7 µM) in assay [6]. The MIC in [7] stood at 4 µg/mL (≈ 6.36 µM); in assay [8], 16 µg/mL (≈ 25.4 µM); in assay [10], 0.5 µg/mL (≈ 0.795 µM); in assay [11], 16 µg/mL (≈ 25.4 µM); in assay [12], 16 µg/mL (≈ 25.4 µM). In addition, in [9], the concentration for an effect of 90% (IC90) was determined as 100 µM.
For the compound `O=C(Nc1ccc(Oc2cc3ccccc3cc2Cl)c(Cl)c1)c1cc(Cl)cc(I)c1O`, the MIC in [1] was 16 µg/mL (≈ 27.4 µM); in assay [2] it was below 0.03 µg/mL; in [3], at most 0.03 µg/mL; in [4], at most 0.03 µg/mL; in [5] it was 8 µg/mL (≈ 13.7 µM); in assay [6], 4 µg/mL (≈ 6.84 µM). In addition, the MIC was at most 2 µg/mL in [7]; 16 µg/mL (≈ 27.4 µM) in assay [8]; 0.5 µg/mL (≈ 0.855 µM) in assay [10]; 16 µg/mL (≈ 27.4 µM) in assay [11]; 16 µg/mL (≈ 27.4 µM) in [12]. For the same compound, the IC90 in assay [9] was above 100 µM.
With `O=C(Nc1ccc(NS(=O)(=O)c2ccc(Cl)cc2)cc1Cl)c1cc(Cl)ccc1O`, the MIC in assay [1] was 16 µg/mL (≈ 33.9 µM); in [2], below 0.03 µg/mL; in assay [3] it was at most 0.03 µg/mL; in [4] it was at most 0.03 µg/mL; in assay [5], 8 µg/mL (≈ 17 µM); in assay [6] it was 16 µg/mL (≈ 33.9 µM). Also, the MIC came out at 32 µg/mL (≈ 67.8 µM) in [7]; 16 µg/mL (≈ 33.9 µM) in [8]; 0.5 µg/mL (≈ 1.06 µM) in [10]; 16 µg/mL (≈ 33.9 µM) in [11]; 16 µg/mL (≈ 33.9 µM) in [12]. In [9], the IC90 was above 100 µM.
`Cc1ccc(C(=O)c2cc(Cl)cc(NC(=O)c3cc(Br)cc(Br)c3O)c2Cl)cc1`: the MIC in [1] was 16 µg/mL (≈ 28.7 µM); in [2] it was below 0.03 µg/mL; in assay [3] it was above 4 µg/mL; in [4], above 4 µg/mL; in assay [5], 8 µg/mL (≈ 14.3 µM); in assay [6], above 4 µg/mL. The MIC in [7] is above 4 µg/mL; in assay [8], 16 µg/mL (≈ 28.7 µM); in assay [10] it was 0.5 µg/mL (≈ 0.896 µM); in [11], 16 µg/mL (≈ 28.7 µM); in assay [12] it was 16 µg/mL (≈ 28.7 µM). Moreover, the IC90 in assay [9] came to 100 µM.
Take `O=C(Nc1cc(Cl)cc(C(=O)c2ccc(Cl)cc2)c1Cl)c1cc(Cl)cc(Br)c1O`: the MIC in assay [1] is 16 µg/mL (≈ 30 µM); in assay [2], below 0.03 µg/mL; in [3], 0.5 µg/mL (≈ 0.936 µM); in assay [4], 1 µg/mL (≈ 1.87 µM); in assay [5], 8 µg/mL (≈ 15 µM); in assay [6], 0.5 µg/mL (≈ 0.936 µM). Further, the MIC was 0.5 µg/mL (≈ 0.936 µM) in [7]; 16 µg/mL (≈ 30 µM) in assay [8]; 0.5 µg/mL (≈ 0.936 µM) in assay [10]; 16 µg/mL (≈ 30 µM) in [11]; 16 µg/mL (≈ 30 µM) in assay [12]. Besides, the IC90 in [9] was 100 µM.
Take `Cc1ccc(C(C)C)c(Oc2ccc(Cl)cc2NC(=O)c2cc(I)cc(I)c2O)c1`: the MIC is 16 µg/mL (≈ 24.7 µM) in assay [1]; below 0.03 µg/mL in [2]; at most 0.03 µg/mL in assay [3]; at most 0.03 µg/mL in [4]; 8 µg/mL (≈ 12.4 µM) in assay [5]; 4 µg/mL (≈ 6.18 µM) in assay [6]. Further, the MIC in assay [7] was found to be 0.5 µg/mL (≈ 0.772 µM); in assay [8] it was 16 µg/mL (≈ 24.7 µM); in assay [10], 0.5 µg/mL (≈ 0.772 µM); in assay [11] it was 16 µg/mL (≈ 24.7 µM); in assay [12] it was 16 µg/mL (≈ 24.7 µM). In addition, the IC90 in [9] stood at 50 µM.
